These results are taken from ChEMBL document CHEMBL1137992, “Long hydrocarbon chain keto diols and diacids that favorably alter lipid disorders in vivo” (J Med Chem, 2004).

Type in all cases: functional
Assay [1] deals with Rattus norvegicus. In words: Percent decrease in non-HDL-cholesterol in obese Zucker rats after 1 week of treatment at a dose of 30 mg/kg/day. Details: scale not given: the % may be the effect or the level left. The essentials:
(§1)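 Female Zucker fatty rats [Crl:(Zuc)-faBR], 10–12 weeks, 400–500 g, acclimated 7 days on chow. Compound or vehicle (20% EtOH/80% PEG-200) given by daily oral gavage for 2 weeks, 0–100 mg/kg/day. After a 6 h fast, blood was taken before dosing, at 1 wk and at 2 wk. Serum lipids, NEFA and insulin (ELISA) were measured; glucose by glucometer. HDL/non-HDL-C came from Superose 6 gel-filtration profiles. Values are % change from pretreatment, mean ± SEM.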

Assay [2] relates to Rattus norvegicus. Briefly: Percent increase in non-HDL-cholesterol in obese Zucker rats after 2 weeks of treatment at a dose of 10 mg/kg/day. Put shortly:
as §1

For assay [3], the system named is Rattus norvegicus. In words: Percent increase in non-HDL-cholesterol in obese Zucker rats after 1 week of treatment at a dose of 0 mg/kg/day. Put shortly: as §1
In assay [4] the test system is Rattus norvegicus. In words: Percent decrease in nonesterified fatty acids in obese Zucker rats after 1 week of treatment at a dose of 3 mg/kg/day. Details: scale not given: the % may be the effect or the level left. Put shortly: as §1
For assay [5], the system named is Rattus norvegicus. In words: Percent decrease in triglycerides in obese Zucker rats after 2 weeks of treatment at a dose of 30 mg/kg/day. Details: scale not given: the % may be the effect or the level left. The essentials:
as §1

The subject of assay [6] is Rattus norvegicus. Briefly: Percent decrease in glucose in obese Zucker rats after 1 week of treatment at a dose of 100 mg/kg/day. Details: scale not given: the % may be the effect or the level left. Put shortly: as §1
In assay [7] the test system is Rattus norvegicus. In words: Percent increase in triglycerides in obese Zucker rats after 1 week of treatment at a dose of 0 mg/kg/day. Put shortly: as §1
The test system of assay [8] is Rattus norvegicus. Briefly: Percent decrease in nonesterified fatty acids in obese Zucker rats after 2 weeks of treatment at a dose of 100 mg/kg/day. The arrangement: scale not given: the % may be the effect or the level left. Put shortly: as §1
For assay [9], the system named is Rattus norvegicus. In words: Percent decrease in HDL-cholesterol in obese Zucker rats after 2 weeks of treatment at a dose of 0 mg/kg/day. The arrangement: scale not given: the % may be the effect or the level left. The essentials: as §1
Assay [10] relates to Rattus norvegicus. Briefly: Percent decrease in nonesterified fatty acids in obese Zucker rats after 1 week of treatment at a dose of 10 mg/kg/day. Details: scale not given: the % may be the effect or the level left. Put shortly: as §1
Assay [11] relates to Rattus norvegicus. Briefly: Percent increase in HDL-cholesterol in obese Zucker rats after 2 weeks of treatment at a dose of 10 mg/kg/day. Put shortly: as §1
In assay [12] the test system is Rattus norvegicus. In words: Percent decrease in insulin in obese Zucker rats after 1 week of treatment at a dose of 100 mg/kg/day. The arrangement: scale not given: the % may be the effect or the level left. The essentials: as §1
Assay [13] relates to Rattus norvegicus. Briefly: Amount of glucose in obese Zucker rats at pre-treatment at a dose of 30 mg/kg/day. Put shortly: (§2)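 Female Zucker fatty rats [Crl:(Zuc)-faBR], 10–12 weeks old (400–500 g), gavaged daily with vehicle (20% EtOH/80% PEG-200, 0.25% of body weight) or compound. After a 6-h fast, blood glucose was read by glucometer from tail-prick blood of unanesthetized rats before dosing and after 1 and 2 weeks. Values are mean ± SEM.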

Assay [14] deals with Rattus norvegicus. In words: Amount of triglycerides in obese Zucker rats after 2 weeks of treatment at a dose of 0 mg/kg/day. Put shortly: (§3)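 Female Zucker fatty rats [Crl:(Zuc)-faBR], 10–12 weeks old (400–500 g), dosed once daily by oral gavage in 20% EtOH/80% PEG-200 for up to 14 days. After a 6-h fast, serum was taken pre-dose, at day 7 (orbital venous plexus, O2/CO2 anaesthesia) and at day 14 (cardiac puncture), stored at −80 °C, and assayed on a Hitachi 912 automatic analyzer. Mean ± SEM.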

Assay [15] deals with Rattus norvegicus. Briefly: Amount of glucose in obese Zucker rats after 2 weeks of treatment at a dose of 10 mg/kg/day. Put shortly:
as §2

The test system of assay [16] is Rattus norvegicus. Briefly: Percent increase in HDL-cholesterol in obese Zucker rats after 2 weeks of treatment at a dose of 100 mg/kg/day. Put shortly: as §1
Assay [17] relates to Rattus norvegicus. Briefly: Percentage change of HDL cholesterol levels in obese female Zucker rats after 2 weeks of pre-treatment at a dose of 100 mg/kg/day. Put shortly:
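Obese female Zucker fatty rats were gavaged once daily with 30 or 100 mg/kg/day in 20% EtOH/80% PEG-200 for 2 weeks. Sera were collected after a 6 h fast, before dosing, at 1 week (orbital plexus) and at 2 weeks (cardiac puncture). HDL-C was total cholesterol multiplied by HDL area fraction from gel-filtration lipoprotein profiles. Reported as % change from pretreatment ± SEM.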

The subject of assay [18] is Rattus norvegicus. Briefly: Amount of nonesterified fatty acids in obese Zucker rats after 2 weeks of treatment at a dose of 100 mg/kg/day. The essentials:
as §3

For assay [19], the system named is Rattus norvegicus. Briefly: Amount of nonesterified fatty acids in obese Zucker rats after 1 week of treatment at a dose of 10 mg/kg/day. The essentials:
as §3

Assay [20] deals with Rattus norvegicus. Briefly: Percent decrease in nonesterified fatty acids in obese Zucker rats after 1 week of treatment at a dose of 30 mg/kg/day. Details: scale not given: the % may be the effect or the level left. The essentials:
as §1

Assay [21] relates to Rattus norvegicus. In words: Amount of non-HDL-cholesterol in obese Zucker rats after 2 weeks of treatment at a dose of 3 mg/kg/day. The essentials:
(§4)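 Female obese Zucker fatty rats [Crl:(Zuc)-faBR], 10–12 weeks old (400–500 g), on chow. Compound in 20% EtOH/80% PEG-200 (v/v) given by daily oral gavage. After a 6-h fast, serum was taken before dosing and at 7 days (orbital plexus), and at 14 days (cardiac puncture). Lipoprotein cholesterol came from Superose 6HR gel-filtration profiles × serum total cholesterol. Mean ± SEM.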

Assay [22] concerns Rattus norvegicus. In words: Percent decrease in insulin in obese Zucker rats after 1 week of treatment at a dose of 10 mg/kg/day. Details: scale not given: the % may be the effect or the level left. The essentials:
as §1

In assay [23] the test system is Rattus norvegicus. In words: Percent decrease in triglycerides in obese Zucker rats after 1 week of treatment at a dose of 100 mg/kg/day. Details: scale not given: the % may be the effect or the level left. The essentials:
as §1

The test system of assay [24] is Rattus norvegicus. Briefly: Percent decrease in insulin in obese Zucker rats after 2 weeks of treatment at a dose of 0 mg/kg/day. Details: scale not given: the % may be the effect or the level left. Put shortly:
as §1

Assay [25] relates to Rattus norvegicus. In words: Amount of non-HDL-cholesterol in obese Zucker rats after 2 weeks of treatment at a dose of 10 mg/kg/day. Put shortly:
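Female Zucker fatty rats [Crl:(Zuc)-faBR], 10–12 weeks old (400–500 g), dosed once daily by oral gavage in 20% EtOH/80% PEG-200 (dose volume 0.25% of body weight). Rats were fasted 6 h and bled before dosing and at day 7 (orbital plexus), and at day 14 (cardiac puncture). Serum cholesterol fractions came from Superose 6 gel-filtration lipoprotein profiles (% peak area × serum total cholesterol). Values are mean ± SEM.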

Assay [26] relates to Rattus norvegicus. Briefly: Amount of glucose in obese Zucker rats after 1 week of treatment at a dose of 30 mg/kg/day. The essentials:
as §2

The subject of assay [27] is Rattus norvegicus. Briefly: Amount of non-HDL-cholesterol in obese Zucker rats at pre-treatment at a dose of 10 mg/kg/day. The essentials:
as §4

The test system of assay [28] is Rattus norvegicus. Briefly: Percent increase in nonesterified fatty acids in obese Zucker rats after 2 weeks of treatment at a dose of 3 mg/kg/day. Put shortly: as §1
Assay [29] has as its system Rattus norvegicus. Briefly: Percent increase in non-HDL-cholesterol in obese Zucker rats after 2 weeks of treatment at a dose of 30 mg/kg/day. Put shortly:
as §1

The test system of assay [30] is Rattus norvegicus. In words: Percent decrease in HDL-cholesterol in obese Zucker rats after 2 weeks of treatment at a dose of 3 mg/kg/day. The arrangement: scale not given: the % may be the effect or the level left. The essentials:
as §1

Assay [31] deals with Rattus norvegicus. Briefly: Percent decrease in HDL-cholesterol in obese Zucker rats after 1 week of treatment at a dose of 3 mg/kg/day. Details: scale not given: the % may be the effect or the level left. Put shortly:
as §1

For assay [32], the system named is Rattus norvegicus. Briefly: Percent increase in nonesterified fatty acids in obese Zucker rats after 2 weeks of treatment at a dose of 0 mg/kg/day. Put shortly:
as §1

The test system of assay [33] is Rattus norvegicus. Briefly: Percent increase in nonesterified fatty acids in obese Zucker rats after 2 weeks of treatment at a dose of 100 mg/kg/day. Put shortly: as §1

As to `CC(C)(CCCCCC(=O)CCCCCC(C)(C)C(=O)O)C(=O)O`, the Activity is recorded as -48% with Rattus norvegicus [1]; 55% in the assay on Rattus norvegicus [2]; 45% in the assay on Rattus norvegicus [3]; -15% with Rattus norvegicus [4]; -52% in the assay with Rattus norvegicus [5]; -21% in the assay with Rattus norvegicus [6]. The Activity is 18% in the assay with Rattus norvegicus [7]; -52% with Rattus norvegicus [8]; -9% in the assay on Rattus norvegicus [9]; -17% in the assay on Rattus norvegicus [10]; 60% with Rattus norvegicus [11]; -46% in the assay on Rattus norvegicus [12].

Take `CC(C)(CCCCC(=O)CCCCC(C)(C)C(=O)O)C(=O)O`: the Activity in the assay on Rattus norvegicus [1] was -23%; in the assay with Rattus norvegicus [13] it was 103 mg/dL; in the assay with Rattus norvegicus [14], 1140 mg/dL; with Rattus norvegicus [15] it was 113 mg/dL; in the assay with Rattus norvegicus [16], 79%; in the assay with Rattus norvegicus [18], 0.66 mg/dL. The Activity in the assay with Rattus norvegicus [19] is 0.92 mg/dL; in the assay with Rattus norvegicus [20], -29%; in the assay on Rattus norvegicus [21], 24 mg/dL; in the assay on Rattus norvegicus [8], -45%; in the assay with Rattus norvegicus [22] it was -27%; in the assay on Rattus norvegicus [23], -60%. Further, the Activity in the assay on Rattus norvegicus [24] is -31%; in the assay on Rattus norvegicus [25], 27 mg/dL; in the assay on Rattus norvegicus [26], 115 mg/dL; in the assay with Rattus norvegicus [27] it was 40 mg/dL. Besides, the Change with Rattus norvegicus [17] came out at 78%.

Consider `CC(C)(CO)CCCCC(=O)CCCCC(C)(C)CO`, for which the Activity was 45% with Rattus norvegicus [28]; 110 mg/dL in the assay with Rattus norvegicus [15]; 44% with Rattus norvegicus [3]; 27% in the assay with Rattus norvegicus [29]; -19% with Rattus norvegicus [30]; -21% in the assay on Rattus norvegicus [20]. The Activity with Rattus norvegicus [21] was 22 mg/dL; in the assay on Rattus norvegicus [7], 19%; with Rattus norvegicus [31], -10%; with Rattus norvegicus [9], -15%; with Rattus norvegicus [32], 33%; in the assay with Rattus norvegicus [10], -18%. The Activity in the assay on Rattus norvegicus [11] was 15%; in the assay with Rattus norvegicus [33], -33%; with Rattus norvegicus [25], 25 mg/dL; in the assay with Rattus norvegicus [26] it was 112 mg/dL; in the assay with Rattus norvegicus [27] it was 25 mg/dL.
